Experimental data published in ChEMBL document CHEMBL4325826, “Identification of a Selective, Non-Prostanoid EP2 Receptor Agonist for the Treatment of Glaucoma: Omidenepag and its Prodrug Omidenepag Isopropyl” (J Med Chem, 2018).
Calls of active or inactive are those of the source. No cut-off for these calls is given here.

Key:
[1] = biological target: T1, Prostaglandin E2 receptor EP2 subtype (Homo sapiens, UniProt P43116); experiment: Agonist activity at recombinant human EP2 receptor expressed in HEK293 cells assessed as induction of cAMP accumulation after 30 mins; type: functional, cell-based
Summary of the method: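 HEK293 cells stably expressing h-EP2 grown in MEM with 10% FBS, seeded at 2 × 10^4 cells/well. Next day switched to serum-free MEM with 500 µM IBMX (final) for 30 min at 37 °C, then test compound in DMSO added for 30 min at 37 °C. Cells lysed, cAMP quantified by EIA or HTRF kit.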

[2] = biological target: T1, Prostaglandin E2 receptor EP2 subtype; experiment: Displacement of [3H]prostaglandin E2 from human EP2 receptor expressed in HEK293 cell membranes after 60 mins by liquid scintillation counting
[3] = biological target: T2, Prostaglandin E2 receptor EP1 subtype (Homo sapiens, UniProt P34995); experiment: Displacement of [3H]prostaglandin E2 from recombinant human full length EP1 receptor expressed in Chem-1 cell membranes after 60 mins by liquid scintillation counting
T2 sequence (P34995 whole entry): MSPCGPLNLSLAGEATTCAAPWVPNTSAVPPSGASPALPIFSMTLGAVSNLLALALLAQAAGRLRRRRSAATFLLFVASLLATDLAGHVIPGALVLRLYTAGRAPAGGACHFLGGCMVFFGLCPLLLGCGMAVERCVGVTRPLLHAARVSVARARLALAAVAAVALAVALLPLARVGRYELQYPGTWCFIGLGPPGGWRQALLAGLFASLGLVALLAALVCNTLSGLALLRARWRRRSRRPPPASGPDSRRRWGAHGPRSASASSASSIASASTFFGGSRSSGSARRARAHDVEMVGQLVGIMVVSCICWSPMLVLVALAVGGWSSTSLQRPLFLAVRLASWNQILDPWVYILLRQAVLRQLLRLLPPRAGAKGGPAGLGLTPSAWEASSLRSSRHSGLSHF

[4] = biological target: T3, Prostaglandin E2 receptor EP3 subtype (Homo sapiens, UniProt P43115); experiment: Displacement of [3H]prostaglandin E2 from recombinant human full length EP3 receptor expressed in Chem-1 cell membranes after 60 mins by liquid scintillation counting
T3 sequence (P43115 whole entry): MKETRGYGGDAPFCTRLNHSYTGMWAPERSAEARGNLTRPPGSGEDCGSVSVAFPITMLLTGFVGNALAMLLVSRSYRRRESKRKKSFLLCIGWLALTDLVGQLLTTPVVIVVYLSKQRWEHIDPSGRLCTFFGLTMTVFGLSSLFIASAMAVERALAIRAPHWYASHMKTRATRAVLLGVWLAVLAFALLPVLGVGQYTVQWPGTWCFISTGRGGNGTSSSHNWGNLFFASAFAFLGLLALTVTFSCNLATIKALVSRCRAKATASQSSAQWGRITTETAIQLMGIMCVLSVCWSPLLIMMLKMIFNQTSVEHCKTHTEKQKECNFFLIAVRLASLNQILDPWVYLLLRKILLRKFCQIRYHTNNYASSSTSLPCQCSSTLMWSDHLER

[5] = biological target: Prostaglandin E2 receptor EP4 subtype (Homo sapiens, UniProt P35408); experiment: Displacement of [3H]prostaglandin E2 from recombinant human full length EP4 receptor expressed in Chem-1 cell membranes after 60 mins by liquid scintillation counting
[6] = Apparent permeability of the compound at 100 uM after 5 hrs by PAMPA; type: ADME
Cynomolgus monkey [7] = experiment: Reduction of intraocular pressure in ocular normotensive cynomolgus monkey administered topically to the eyes once daily at around 5 pm from day 1 to day 14 and measured at […] at day 8 and 15 post dose; type: functional, organism-based; conditions: Macaca fascicularis
Cynomolgus monkey [8] = experiment: Reduction of intraocular pressure in ocular normotensive cynomolgus monkey at 0.01% administered topically to the eyes once daily at around 5 pm from day 1 to day 14 and measured at 10 am at day 8 and 15 post dose; conditions: Macaca fascicularis
[9] = Apparent permeability from apical side at pH 7.4 to basolateral side at pH 7.4 in human Caco2 cells a 10 uM after 30 to 120 mins by HPLC-MS analysis; type: ADME, cell-based; conditions: Caco-2, pH 7.4
[10] = Apparent permeability from apical side at pH 6.5 to basolateral side at pH 7.4 in human Caco2 cells a 10 uM after 30 to 120 mins by HPLC-MS analysis; type: ADME, cell-based; conditions: Caco-2, pH 6.5
[11] = Drug metabolism in human liver microsomes assessed as metabolic rate at 10 uM after 30 mins by HPLC-MS analysis; type: ADME, Microsome; conditions: 0.5 h
Cytochrome P450 3A4 [12] = biological target: T4, Cytochrome P450 3A4 (Homo sapiens, UniProt P08684); experiment: Inhibition of recombinant human CYP3A4 using 7-benzyloxyquinoline fluorescent substrate in presence of NADPH-generating system after 15 mins; type: ADME
Summary of the method: (§1)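 Each recombinant human CYP isoform (3A4, 2D6, 2C9, 2C19, 1A2) tested for inhibition by compound.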

Cytochrome P450 2D6 = Cytochrome P450 2D6 (Homo sapiens, UniProt P10635); experiment: Inhibition of recombinant human CYP2D6 using 3-(2-(N,N-diethyl-N-methylammonium)ethyl)-7-methoxy-4-methylcoumariniodide fluorescent substrate in presence of NADPH-generating system after 15 mins; type: ADME; summary of the method: as §1
Cytochrome P450 2C9 = Cytochrome P450 2C9 (Homo sapiens, UniProt P11712); experiment: Inhibition of recombinant human CYP2C9 using 7-methoxy-4-(trifluoromethyl)coumarin fluorescent substrate in presence of NADPH-generating system after 15 mins; type: ADME; summary of the method: as §1
Cytochrome P450 2C19 = Cytochrome P450 2C19 (Homo sapiens, UniProt P33261); experiment: Inhibition of recombinant human CYP2C19 using 3-cyano-7-ethoxycoumarin fluorescent substrate in presence of NADPH-generating system after 15 mins; type: ADME; summary of the method: as §1
Cytochrome P450 1A2 [13] = biological target: T5, Cytochrome P450 1A2 (Homo sapiens, UniProt P05177); experiment: Inhibition of recombinant human CYP1A2 using 3-cyano-7-ethoxycoumarin fluorescent substrate in presence of NADPH-generating system after 15 mins; type: ADME; summary of the method: as §1
T5 sequence (P05177 whole entry): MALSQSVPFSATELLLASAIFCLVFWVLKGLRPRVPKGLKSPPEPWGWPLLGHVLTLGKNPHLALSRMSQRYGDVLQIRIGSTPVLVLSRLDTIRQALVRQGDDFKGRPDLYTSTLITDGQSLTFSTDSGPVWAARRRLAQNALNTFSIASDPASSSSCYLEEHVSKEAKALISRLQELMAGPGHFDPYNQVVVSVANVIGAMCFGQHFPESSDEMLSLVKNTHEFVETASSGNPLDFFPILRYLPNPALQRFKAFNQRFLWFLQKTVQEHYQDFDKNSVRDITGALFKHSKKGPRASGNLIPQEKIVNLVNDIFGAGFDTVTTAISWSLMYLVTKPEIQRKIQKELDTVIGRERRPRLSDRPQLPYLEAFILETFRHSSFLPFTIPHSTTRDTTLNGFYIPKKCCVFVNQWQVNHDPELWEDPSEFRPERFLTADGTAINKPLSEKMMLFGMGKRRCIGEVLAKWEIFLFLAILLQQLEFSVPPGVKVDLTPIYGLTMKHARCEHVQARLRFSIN

Cytochrome P450 3A4 [14] = biological target: T4, Cytochrome P450 3A4; experiment: Induction of CYP3A4 in human Fa2N-4 cells up to 100 uM using testosterone as substrate incubated for 24 hrs followed by compound replacement for every 24 hrs during 72 hrs incubation period followed by substrate addition for 4 hrs by LC-MS analysis; type: ADME, cell-based
Summary of the method: (§2)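 Human Fa2N-4 cells exposed to compound to assess CYP3A4 and CYP1A2 induction. Five concentrations, single experiment in triplicate.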

Cytochrome P450 1A2 [15] = biological target: T5, Cytochrome P450 1A2; experiment: Induction of CYP1A2 in human Fa2N-4 cells up to 100 uM using phenacetin as substrate incubated for 24 hrs followed by compound replacement for every 24 hrs during 72 hrs incubation period followed by substrate addition for 4 hrs by LC-MS analysis; type: ADME, cell-based; summary of the method: as §2
[16] = biological target: T1, Prostaglandin E2 receptor EP2 subtype; experiment: Potency index, ratio of CP-533,536 EC50 to compound EC50 for recombinant human EP2 receptor expressed in HEK293 cells by cAMP accumulation assay; type: functional, cell-based
Cynomolgus monkey [17] = experiment: Reduction of intraocular pressure in ocular normotensive cynomolgus monkey at 0.3 to 1% administered topically to the eyes once daily at around 5 pm from day 1 to day 14 and measured at 10 am at day 8 and 15 post dose; conditions: Macaca fascicularis

T1 sequence (P43116 whole entry): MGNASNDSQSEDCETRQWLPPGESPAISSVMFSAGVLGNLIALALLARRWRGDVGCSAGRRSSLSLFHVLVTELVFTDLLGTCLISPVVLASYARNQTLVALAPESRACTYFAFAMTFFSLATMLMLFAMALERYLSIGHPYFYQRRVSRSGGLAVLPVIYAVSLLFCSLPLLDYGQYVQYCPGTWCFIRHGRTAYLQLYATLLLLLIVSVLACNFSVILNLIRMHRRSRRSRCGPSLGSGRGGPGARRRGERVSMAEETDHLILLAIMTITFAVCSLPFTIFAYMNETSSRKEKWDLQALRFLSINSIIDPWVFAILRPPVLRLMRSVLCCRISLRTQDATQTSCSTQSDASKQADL
T4 sequence (P08684 whole entry, canonical isoform): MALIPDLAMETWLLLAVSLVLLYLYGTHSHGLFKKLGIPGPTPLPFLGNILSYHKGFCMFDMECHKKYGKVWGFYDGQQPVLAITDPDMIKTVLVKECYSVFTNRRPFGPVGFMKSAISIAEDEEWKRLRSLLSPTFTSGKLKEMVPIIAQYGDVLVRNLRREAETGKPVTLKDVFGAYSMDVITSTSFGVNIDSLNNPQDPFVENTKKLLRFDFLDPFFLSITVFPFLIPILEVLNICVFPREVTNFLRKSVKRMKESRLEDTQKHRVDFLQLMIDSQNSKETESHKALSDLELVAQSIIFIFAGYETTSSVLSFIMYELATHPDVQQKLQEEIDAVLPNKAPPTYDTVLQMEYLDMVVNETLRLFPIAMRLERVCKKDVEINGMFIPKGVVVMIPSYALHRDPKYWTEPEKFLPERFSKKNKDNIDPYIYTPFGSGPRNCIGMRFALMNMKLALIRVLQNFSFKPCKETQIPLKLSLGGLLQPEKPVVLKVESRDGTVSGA
Chain of Prostaglandin E2 receptor EP4 subtype (P35408 whole entry): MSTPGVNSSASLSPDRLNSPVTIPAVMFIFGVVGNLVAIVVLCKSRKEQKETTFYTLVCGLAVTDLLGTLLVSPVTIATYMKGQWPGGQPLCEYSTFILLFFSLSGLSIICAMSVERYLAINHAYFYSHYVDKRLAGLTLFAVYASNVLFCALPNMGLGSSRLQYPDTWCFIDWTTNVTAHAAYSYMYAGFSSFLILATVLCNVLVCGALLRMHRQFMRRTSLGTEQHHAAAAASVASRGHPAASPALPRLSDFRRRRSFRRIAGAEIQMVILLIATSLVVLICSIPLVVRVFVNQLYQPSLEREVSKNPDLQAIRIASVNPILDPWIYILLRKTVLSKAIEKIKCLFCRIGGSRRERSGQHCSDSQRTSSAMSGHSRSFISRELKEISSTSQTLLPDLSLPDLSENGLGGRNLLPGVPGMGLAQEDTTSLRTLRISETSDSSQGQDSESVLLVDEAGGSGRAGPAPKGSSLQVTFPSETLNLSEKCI
Chain of Cytochrome P450 2D6 (P10635 whole entry): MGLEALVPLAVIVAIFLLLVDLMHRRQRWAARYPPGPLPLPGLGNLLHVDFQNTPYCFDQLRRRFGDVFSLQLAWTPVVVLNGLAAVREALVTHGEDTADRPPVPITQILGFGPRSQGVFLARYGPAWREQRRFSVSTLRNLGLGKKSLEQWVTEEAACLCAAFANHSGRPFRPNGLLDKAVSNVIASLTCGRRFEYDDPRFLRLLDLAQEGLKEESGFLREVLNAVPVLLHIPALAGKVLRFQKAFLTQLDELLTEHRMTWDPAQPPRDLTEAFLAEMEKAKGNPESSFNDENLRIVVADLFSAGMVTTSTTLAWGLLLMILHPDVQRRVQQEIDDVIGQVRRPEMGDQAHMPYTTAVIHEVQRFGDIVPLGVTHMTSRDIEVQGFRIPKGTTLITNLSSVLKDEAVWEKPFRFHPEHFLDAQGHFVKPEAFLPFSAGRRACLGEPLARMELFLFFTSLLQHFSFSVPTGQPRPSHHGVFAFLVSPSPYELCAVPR
Chain of Cytochrome P450 2C9 (P11712 whole entry): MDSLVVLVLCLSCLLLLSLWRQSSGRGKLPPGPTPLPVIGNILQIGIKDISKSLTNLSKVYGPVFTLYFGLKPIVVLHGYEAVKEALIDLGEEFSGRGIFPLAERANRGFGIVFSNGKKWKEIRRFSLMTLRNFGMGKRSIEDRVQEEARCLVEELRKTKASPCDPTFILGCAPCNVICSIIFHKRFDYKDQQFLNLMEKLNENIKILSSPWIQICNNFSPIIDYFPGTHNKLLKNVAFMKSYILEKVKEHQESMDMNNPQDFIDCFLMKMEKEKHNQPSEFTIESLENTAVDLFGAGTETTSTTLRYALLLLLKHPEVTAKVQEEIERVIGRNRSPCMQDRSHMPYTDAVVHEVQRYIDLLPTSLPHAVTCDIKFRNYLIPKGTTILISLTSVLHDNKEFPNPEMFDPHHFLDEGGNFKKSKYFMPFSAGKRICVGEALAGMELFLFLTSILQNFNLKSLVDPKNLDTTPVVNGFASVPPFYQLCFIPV
Chain of Cytochrome P450 2C19 (P33261 whole entry): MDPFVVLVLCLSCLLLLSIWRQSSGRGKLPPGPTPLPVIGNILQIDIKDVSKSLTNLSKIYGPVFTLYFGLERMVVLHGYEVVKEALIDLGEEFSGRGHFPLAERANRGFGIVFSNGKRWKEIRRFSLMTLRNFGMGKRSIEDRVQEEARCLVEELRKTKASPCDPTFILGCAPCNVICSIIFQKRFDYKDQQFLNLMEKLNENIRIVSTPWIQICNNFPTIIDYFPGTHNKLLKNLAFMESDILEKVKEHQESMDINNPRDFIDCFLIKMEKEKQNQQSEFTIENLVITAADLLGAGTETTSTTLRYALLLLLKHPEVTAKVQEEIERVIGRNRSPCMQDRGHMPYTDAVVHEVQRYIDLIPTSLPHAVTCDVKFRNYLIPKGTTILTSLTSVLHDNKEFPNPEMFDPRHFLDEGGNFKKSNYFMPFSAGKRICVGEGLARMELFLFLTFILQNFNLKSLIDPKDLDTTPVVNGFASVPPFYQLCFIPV

CCC1(c2ccc(CN(Cc3cccc(NCC(=O)O)n3)S(=O)(=O)c3cccnc3)cc2)CCC1
EC50 [1]: 13 nM

CC(C)(C)C1CCC(CN(Cc2cccc(NCC(=O)O)n2)S(=O)(=O)c2cccnc2)CC1 (stereo unspecified)
EC50 [1]: 649 nM

CC(C)OC(=O)CNc1cccc(CN(Cc2ccc(-n3cccn3)cc2)S(=O)(=O)c2cccnc2)n1 [OMIDENEPAG ISOPROPYL]
IC50 [2]: 4180 nM
IC50 [3]: > 10000 nM
IC50 [4]: > 10000 nM
IC50 [5]: > 10000 nM
Papp at 5 h, 100 µM [6]: 28 ×10⁻⁶ cm/s
Activity (Cynomolgus monkey [7]): Dose-dependent effect
Activity (Cynomolgus monkey [8]): Active

CC(C)C1(c2ccc(CN(Cc3cccc(NCC(=O)O)n3)S(=O)(=O)c3cccnc3)cc2)CC1
EC50 [1]: 18 nM

CC(C)(C)c1ccc(CN(Cc2cccc(NCC(=O)O)n2)S(C)(=O)=O)cc1
EC50 [1]: 91 nM

O=C(O)CNc1cccc(CN(Cc2ccc(-c3ccnnc3)cc2)S(=O)(=O)c2cccnc2)n1
EC50 [1]: 307 nM

CCCCC[C@H](O)/C=C/[C@H]1[C@H](O)CC(=O)[C@@H]1C/C=C\CCCC(=O)O [DINOPROSTONE]
IC50 [3]: < 30 nM

O=C(O)CNc1cccc(CN(Cc2ccc(-c3ccc(Cl)cc3)cc2)S(=O)(=O)c2cccnc2)n1
EC50 [1]: 75 nM

CC(C)(C)c1cccc(CN(Cc2cccc(NCC(=O)O)n2)S(=O)(=O)c2cccnc2)c1
EC50 [1]: 109 nM

CC(C)(C)c1ccc(CN(Cc2ccnc(NCC(=O)O)c2)S(=O)(=O)c2cccnc2)cc1
EC50 [1]: > 1000 nM

CC(C)(C)c1ccc(CN(Cc2cc(NCC(=O)O)ccn2)S(=O)(=O)c2cccnc2)cc1
EC50 [1]: > 1000 nM

O=C(O)CNc1cccc(CN(Cc2ccc(-c3ccccn3)cc2)S(=O)(=O)c2cccnc2)n1
EC50 [1]: 1.6 nM

CN(CC(=O)O)c1cccc(CN(Cc2ccc(C(C)(C)C)cc2)S(=O)(=O)c2cccnc2)n1
EC50 [1]: 283 nM

CC(C)(C)c1ccc(CN(Cc2cccc3oc(C(=O)O)cc23)S(=O)(=O)c2cccnc2)cc1
Ki [2]: 15 nM

CC(C)(C)c1ccc(CN(Cc2csc(NCC(=O)O)n2)S(=O)(=O)c2cccnc2)cc1
EC50 [1]: 360 nM

CC(C)(C)c1ccc(CN(Cc2ccc3cc(C(=O)O)oc3c2)S(=O)(=O)c2cccnc2)cc1
Ki [2]: 433 nM

CC(C)(C)c1ccc(CN(Cc2ccc3ccn(CC(=O)O)c3c2)S(=O)(=O)c2cccnc2)cc1
EC50 [1]: > 1000 nM

CC(C)(C)c1ccc(CN(Cc2cccc(NCCC(=O)O)n2)S(=O)(=O)c2cccnc2)cc1
EC50 [1]: 83 nM

CC(C)(C)c1ccc(CN(Cc2cccc(NCC(=O)O)n2)S(=O)(=O)c2cccc(Cl)c2)cc1
EC50 [1]: 620 nM

O=C(O)CNc1cccc(CN(CCCCCc2ccccc2)S(=O)(=O)c2cccnc2)n1
EC50 [1]: 118 nM

O=C(O)CNc1cccc(CN(Cc2ccc(C(F)(F)F)cc2)S(=O)(=O)c2cccnc2)n1
EC50 [1]: 119 nM

CC(C)(C)c1ccc(CN(Cc2cccc(NCC(=O)O)n2)S(=O)(=O)c2ccccc2Cl)cc1
EC50 [1]: > 1000 nM

COc1ccc(S(=O)(=O)N(Cc2ccc(C(C)(C)C)cc2)Cc2cccc(NCC(=O)O)n2)cc1
EC50 [1]: 19 nM

O=C(O)CNc1cccc(CN(Cc2ccc(-n3cncn3)cc2)S(=O)(=O)c2cccnc2)n1
EC50 [1]: 43 nM

O=C(O)CNc1cccc(CN(Cc2ccc(-n3cccn3)cc2)S(=O)(=O)c2cccnc2)n1 [OMIDENEPAG]
IC50 [2]: 10 nM
EC50 [1]: 1.1 nM
IC50 [3]: > 10000 nM
IC50 [4]: > 10000 nM
IC50 [5]: 5480 nM
Papp A→B at 10 µM [9]: 0.28 ×10⁻⁶ cm/s
Papp A→B at 10 µM [10]: 0.59 ×10⁻⁶ cm/s
Papp at 5 h, 100 µM [6]: 0.9 ×10⁻⁶ cm/s
Drug metabolism [11]: 57 pmol/min/mg
IC50 (Cytochrome P450 3A4 [12]): > 20000 nM
IC50 (Cytochrome P450 2D6): > 20000 nM
IC50 (Cytochrome P450 2C9): > 20000 nM
IC50 (Cytochrome P450 2C19): > 20000 nM
IC50 (Cytochrome P450 1A2 [13]): > 20000 nM
Activity (Cytochrome P450 3A4 [14]): Not Active
Activity (Cytochrome P450 1A2 [15]): Not Active
Ratio EC50 [16]: > 10
Activity (Cynomolgus monkey [17]): Active

O=C(O)CNc1cccc(CN(Cc2ccc(-c3ccc(F)cc3)cc2)S(=O)(=O)c2cccnc2)n1
EC50 [1]: 35 nM

O=C(O)CNc1cccc(CN(Cc2ccc(C3CCCCC3)cc2)S(=O)(=O)c2cccnc2)n1
EC50 [1]: 29 nM

CC(C)(C)c1ccc(CN(Cc2cccc(NCC(=O)O)n2)S(=O)(=O)c2ccccc2F)cc1
EC50 [1]: 45 nM
